Test results taken from the array DNA melting data of Ke et al. (doi:10.1101/2024.01.08.574731).

Columns and labels:
[1] = folding enthalpy; higher = less favourable; fluorescence melt of hairpins on a sequencing array, two-state fit; conditions: sodium 0.088 M
In short: (§1)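 Folding enthalpy and melting temperature were estimated with bootstrapped two-state fits and combined across four replicates by inverse-variance weighting, with fitted temperatures raised by 9.35 °C to match UV melts. The data were Cy3 fluorescence of library hairpins, with annealed Cy3 and quencher oligos, on a sequenced MiSeq flow cell in 50 mM Na-HEPES pH 8.0, 25 mM NaCl, imaged in 2.5 °C steps up to 60 °C and normalised to pre-quench Cy3 and control constructs.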

[2] = melting temperature; fluorescence melt of hairpins on a sequencing array, two-state fit, raised by 9.35 °C to match UV melts; conditions: sodium 0.088 M
In short: as §1

Sequence	folding enthalpy [1]	Tm [2]
GACTTCGCGAAAGCGGTC (((..(((....))))))	-31.6 kJ/mol	35.1 °C
GATAGGACGAAAGTCATC (((..(((....))))))	-30.5 kJ/mol	25.2 °C
GATCGGGGGTCCGATC ((((((....))))))	-144 kJ/mol	57 °C
GCATAGCGAAAGCAACGC ((.(.((....)).).))	-50.2 kJ/mol	35.6 °C
GAATCGCGAAAGCGGTTC (((.(((....))).)))	-127 kJ/mol	61.7 °C
GGATCAGGAAACTAATCC ((((.((....)).))))	-54.1 kJ/mol	26.2 °C
GGTTTGACGAAAGTCACC (((..(((....))))))	-44.4 kJ/mol	30.4 °C
GATCCTATTTAGGATC ((((((....))))))	-170 kJ/mol	54.4 °C
GATCGATCCATCGATC ((((((....))))))	-206 kJ/mol	56.7 °C
GCTATCGGAAACAATAGC (((((.(....).)))))	-76.5 kJ/mol	35.1 °C
GAGAGCGGAAACGCTCCC (.(((((....))))).)	-40.7 kJ/mol	46.1 °C
GAACGCGAAAGCGCGTTC ((((((....)))..)))	-107 kJ/mol	63.1 °C
CGAAGCGGAAACGCATCG (((.(((....))).)))	-115 kJ/mol	51.5 °C
GCTTGGCGAAAGCCCTGC ((..(((....)))..))	-57.1 kJ/mol	40.2 °C
GCCATGCGAAAGCTGGGC (((..((....))..)))	-111 kJ/mol	62.6 °C
GGTAAAGGAAACTTTACC (((((((....)))))))	-200 kJ/mol	52.1 °C
GCAGCGCGAAAGCAGTGC (((..((....))..)))	-75.7 kJ/mol	52.8 °C
GAATAACGAAAGTTGTTC (((.(((....))).)))	-130 kJ/mol	45.5 °C
GAGGTGCGAAAGCATCTC (((.(((....))).)))	-142 kJ/mol	59.3 °C
GCGTCACACGC ((((...))))	-98.6 kJ/mol	56.2 °C
GGTGCCACGAAAGTGACC (((..(((....))))))	-64.8 kJ/mol	35.5 °C
GAGAACGAAAGTTGCTC ((((((....))).)))	-65.6 kJ/mol	33.6 °C
GCCCCAGGAAACCGGGAC (.(((.(....).))).)	-68.3 kJ/mol	31.1 °C

Sequence	folding enthalpy [1]	Tm [2]
GGGAAGTCGAAAGACCCC (((..(((....))))))	-95 kJ/mol	44.8 °C
GATCAATGCGTTGATC ((((((....))))))	-191 kJ/mol	50.9 °C
GGTCGGACGAAAGTCACC (((..(((....))))))	-53.2 kJ/mol	30.6 °C
GCCTGGCGAAAGCCCTGC ((..(((....)))..))	-51.2 kJ/mol	32.6 °C
GTTGACACGAAAGTGAAC (((..(((....))))))	-59.2 kJ/mol	34.1 °C
GCGTGGTGACGC ((((....))))	-72.3 kJ/mol	55.1 °C
GTCGGGACGAAAGTCGAC (((..(((....))))))	-79.2 kJ/mol	47.5 °C
GGCGACGAAAGTCATGCC ((((((....)))..)))	-114 kJ/mol	52.5 °C
GCGTATCAACGC ((((....))))	-107 kJ/mol	53.9 °C
GTTGACGGAAACGTTAAC (((.(((....))).)))	-113 kJ/mol	47.1 °C
GATCGCAAAGGCGATC ((((((....))))))	-175 kJ/mol	63.9 °C
GTTGTCCGAAAGGAAAAC (((.(((....))).)))	-113 kJ/mol	44.9 °C
GTCGGTCGAAAGACAGAC (((.(((....))).)))	-158 kJ/mol	57.8 °C
GAATTGGGAAACCAACTC ((.((((....)))).))	-45.5 kJ/mol	26 °C
CGGCGGCGGAAACGCCCG (((..(((....))))))	-43.4 kJ/mol	49.3 °C
GCCTGGCGAAAGCTTGGC (((..((....))..)))	-111 kJ/mol	59.4 °C
GGCACGGGAAACCATGCC ((((.((....)).))))	-128 kJ/mol	49.3 °C
GATCCTTGAAGGATC ((((((...))))))	-162 kJ/mol	51.2 °C
GCCCTGCGAAAGCAAAGC ((..(((....)))..))	-27.8 kJ/mol	29.2 °C
GAGCTCCGAAAGGATCTC (((.(((....))).)))	-105 kJ/mol	46.4 °C
GGTGATCGAAAGATACC (((.(((....))))))	-106 kJ/mol	37.5 °C
TCTAGGAAACTAGA (((((....)))))	-43.8 kJ/mol	29.7 °C
GATCTTTTAGAAGATC ((((((....))))))	-175 kJ/mol	44.4 °C

Sequence	folding enthalpy [1]	Tm [2]
GTGTCTCGAAAGAGCCAC (((.(((....))).)))	-121 kJ/mol	49.7 °C
GATCGTGCCCACGATC ((((((....))))))	-167 kJ/mol	59.7 °C
GATCTCCGCCGAGATC ((((((....))))))	-207 kJ/mol	50.9 °C
GTATAACGAAAGTTCTAC (((.(((....))).)))	-83.6 kJ/mol	31.1 °C
GATCTCTGGAGAGATC ((((((....))))))	-144 kJ/mol	53.1 °C
GATCAAGCTCTTGATC ((((((....))))))	-163 kJ/mol	48.3 °C
GGACGGGGAAACCCGTTC (.(((((....))))).)	-89.6 kJ/mol	56.1 °C
GCAATGCGAAAGCTGTGC (((..((....))..)))	-86.4 kJ/mol	48.4 °C
GCTAGGACGAAAGTCAGC (((..(((....))))))	-69.5 kJ/mol	42.7 °C
GCGTCGCGAAAGCGCTGC ((..(((....)))..))	-68.3 kJ/mol	50.2 °C
GTAGCCGAAAGGCCTAC ((((((....))).)))	-52.3 kJ/mol	45 °C
GGTTATGGAAACGTAACC (((((.(....).)))))	-170 kJ/mol	45.8 °C
GATAGGAAACTATC (((((....)))))	-64.4 kJ/mol	40.2 °C
GGGGACGAAAGTCTCCC ((((((....))).)))	-99.8 kJ/mol	60 °C
GGAAATGGAAACGTTTCC (((((.(....).)))))	-80.2 kJ/mol	44.1 °C
GTTTAGCGAAAGCTTAAC (((.(((....))).)))	-92.4 kJ/mol	44.1 °C
CGACCCGGAAACGGTCG (((.(((....))))))	-126 kJ/mol	52.5 °C
GGGACCGAAAGGTACCC ((((((....))).)))	-78.9 kJ/mol	64.1 °C
GATCTGGCGGCAGATC ((((((....))))))	-223 kJ/mol	53.3 °C
GGATTTGGAAACAAATTC (.(((((....))))).)	-118 kJ/mol	40.1 °C
TTCATGAAAATGAA (((((....)))))	-40.8 kJ/mol	28.9 °C
GGTTGCCGAAAGGCTACC (((.(((....))).)))	-124 kJ/mol	61.8 °C
GATGGTGGAAACACCACC (.(((((....))))).)	-56.9 kJ/mol	44.6 °C

Sequence	folding enthalpy [1]	Tm [2]
GAAAGCGGAAACGCTTCC (.(((((....))))).)	-51.5 kJ/mol	41.4 °C
GATCATGATGATGATC ((((((....))))))	-135 kJ/mol	47.5 °C
GTACTCGAAAGAGTCTAC ((((((....)))..)))	-61.3 kJ/mol	35.5 °C
GTTTGGGGAAACTCAAGC (.(((.(....).))).)	-51.1 kJ/mol	27.1 °C
GTCCGACCGAAAGGTGAC (((..(((....))))))	-69.2 kJ/mol	36.6 °C
GCTCACGAAAGTGATAGC ((((((....)))..)))	-72.8 kJ/mol	47.4 °C
GATCGACAGGTCGATC ((((((....))))))	-164 kJ/mol	60.3 °C
TTCGGGAAACCGAA (((((....)))))	-78.5 kJ/mol	46.7 °C
GTCGGCTCGAAAGAGGAC (((..(((....))))))	-67 kJ/mol	32.2 °C
GTGTCCGAAAGGACGCAC ((((((....)))..)))	-43.5 kJ/mol	57.8 °C
GATAACGAAAGTTGTATC ((((((....)))..)))	-79.3 kJ/mol	26.9 °C
GGAAAAGGAAACTTTCCC ((.((((....)))).))	-54.6 kJ/mol	27.8 °C
GGACGGACGAAAGTCTCC (((..(((....))))))	-55.1 kJ/mol	30.5 °C
GTGTCACCGAAAGGTCAC (((..(((....))))))	-85.7 kJ/mol	38.2 °C
GATCAGAGTACTGATC ((((((....))))))	-156 kJ/mol	49 °C
GTCCTCGAAAGAGGGGAC ((((((....)))..)))	-48.7 kJ/mol	43.6 °C
GTGATCGAAAGATGCAC ((((((....))).)))	-82.1 kJ/mol	38.7 °C
GATCAGTTAGCTGATC ((((((....))))))	-168 kJ/mol	53.1 °C
GTGCTGGCGAAAGCCCAC (((..(((....))))))	-43.1 kJ/mol	49.3 °C
GCAGACCGAAAGGTATGC (((.(((....))).)))	-165 kJ/mol	64.1 °C
GTCATGTCGAAAGACGAC (((..(((....))))))	-62 kJ/mol	38 °C
GCGGAGGGAAACCTTCGC (((.(((....))).)))	-194 kJ/mol	56.5 °C
GTCCCTGGAAACAAGGAC ((((.((....)).))))	-83.7 kJ/mol	34.7 °C
